pIC50: −log10 of the molar value. Calls of active or inactive are those of the source. No cut-off for these calls is given here.
Columns and labels:
[1] = target: Dual specificity protein kinase CLK3 (Homo sapiens) (UniProt P49761); assay: Activity of human CLK3 kinase at 1 uM
[2] = target: Protein kinase C eta type (Homo sapiens) (UniProt P24723); assay: Activity of human PKCeta kinase at 1 uM
Summary of the method: (§1)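 Single-point screen in a 226-kinase panel run by an outside service. Test compound at 1 μM with ATP at 10 μM in every assay. Other assay conditions are not given.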

[3] = target: Testis-specific serine/threonine-protein kinase 2 (Homo sapiens) (UniProt Q96PF2); assay: Activity of human TSSK2 kinase at 1 uM; summary of the method: as §1
[4] = target: Rho-associated protein kinase 2 (Rattus norvegicus) (UniProt Q62868); assay: Activity of rat ROCK2 kinase at 1 uM; summary of the method: as §1
[5] = target: Ephrin type-A receptor 1 (Homo sapiens) (UniProt P21709); assay: Inhibition of EphA1 kinase at 1 uM
Summary of the method: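 Single-point screen within a 226-kinase panel, with compound at 1 μM and ATP at 10 μM in all assays.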

[6] = system: PC-3; assay: Induction of apoptosis in human PC3 cells assessed as PARP cleavage at 1 uM after 48 hrs by Western blot method; type: functional, cell-based
[7] = target: Angiopoietin-1 receptor (Homo sapiens) (UniProt Q02763); assay: Activity of human Tie2 kinase at 1 uM; summary of the method: as §1
[8] = species: Homo sapiens; assay: Activity of human CDK5/p25 kinase at 1 uM
[9] = target: Interleukin-1 receptor-associated kinase 4 (Homo sapiens) (UniProt Q9NWZ3); assay: Activity of human IRAK4 kinase at 1 uM
[10] = target: Myosin light chain kinase, smooth muscle (Homo sapiens) (UniProt Q15746); assay: Activity of human MLCK kinase at 1 uM
[11] = species: Homo sapiens; assay: Activity of human CK2 kinase at 1 uM
[12] = system: PC-3; assay: Increase in mitotis in human PC3 cells assessed as mitotic cell count after 24 hrs; type: functional
Summary of the method: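 Cultured cells were exposed to drug for 24 h and stained with MPM2 (mitotic marker) and Hoechst. Cells were imaged on a high-content imaging system, and the percentage of Hoechst-stained cells positive for MPM2 was calculated.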

[13] = target: Dual specificity mitogen-activated protein kinase kinase 7 (Homo sapiens) (UniProt O14733); assay: Activity of human MKK7-beta kinase at 1 uM
[14] = target: Activin receptor type-1B (Homo sapiens) (UniProt P36896); assay: Activity of human ALK4 kinase at 1 uM
[15] = target: Vascular endothelial growth factor receptor 1 (Homo sapiens) (UniProt P17948); assay: Activity of human Flt1 kinase at 1 uM
Summary of the method: (§2)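 Single-point kinase profiling: each kinase in a 226-kinase panel tested with compound at 1 μM and ATP at 10 μM in every assay, run by an external screening service.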

[16] = target: Ribosomal protein S6 kinase alpha-3 (Homo sapiens) (UniProt P51812); assay: Activity of human Rsk2 kinase at 1 uM; summary of the method: as §1
[17] = target: Mitogen-activated protein kinase 1 (ERK2) (Mus musculus) (UniProt P63085); assay: Activity of mouse MAPK2 kinase at 1 uM
[18] = target: Tyrosine-protein kinase Fer (Homo sapiens) (UniProt P16591); assay: Activity of human Fer kinase at 1 uM; summary of the method: as §2
[19] = target: Tyrosine-protein kinase receptor UFO (Homo sapiens) (UniProt P30530); assay: Activity of human Axl kinase at 1 uM; summary of the method: as §2
[20] = target: Serine/threonine-protein kinase PAK 6 (Homo sapiens) (UniProt Q9NQU5); assay: Activity of human PAK6 kinase at 1 uM; summary of the method: as §1
[21] = target: Serine/threonine-protein kinase D1 (Homo sapiens) (UniProt Q15139); assay: Activity of human PKCmu kinase at 1 uM; summary of the method: as §2
[22] = target: Ribosomal protein S6 kinase alpha-4 (Homo sapiens) (UniProt O75676); assay: Activity of human MSK2 kinase at 1 uM; summary of the method: as §2
[23] = target: Macrophage colony-stimulating factor 1 receptor (Homo sapiens) (UniProt P07333); assay: Activity of human FMS kinase at 1 uM
[24] = target: Serine/threonine-protein kinase BRSK1 (Homo sapiens) (UniProt Q8TDC3); assay: Activity of human BrSK1 kinase at 1 uM
[25] = Plasma concentration in human HCT116 cells xenografted in mouse at 30 mg/kg, po after 8 hrs; type: ADME, organism-based, HCT-116; set-up: dose 30 mg/kg, route oral
[26] = target: cAMP-dependent protein kinase catalytic subunit PRKX (Homo sapiens) (UniProt P51817); assay: Activity of human PrKX kinase at 1 uM; summary of the method: as §1
[27] = system: PC-3; assay: Induction of apoptosis in human PC3 cells assessed as PARP cleavage at 0.25 uM after 48 hrs by Western blot method; type: functional, cell-based
[28] = target: Tyrosine-protein kinase FRK (Homo sapiens) (UniProt P42685); assay: Activity of human PTK5 kinase at 1 uM; summary of the method: as §1
[29] = system: PC-3; assay: Cell cycle arrest in human PC3 cells by accumulation at S phase at 4 uM after 24 hrs by flow cytometry relative to control; type: functional
Summary of the method: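 DNA content profiles by flow cytometry of PC-3 prostate tumor cells exposed to drug diluted in DMSO for 24 or 48 h. Phase distribution was compared with DMSO-treated control cells.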

[30] = target: PAS domain-containing serine/threonine-protein kinase (Homo sapiens) (UniProt Q96RG2); assay: Activity of human PASK kinase at 1 uM; summary of the method: as §2
[31] = target: Ephrin type-A receptor 4 (Homo sapiens) (UniProt P54764); assay: Activity of human EphA4 kinase at 1 uM
[32] = target: Serine/threonine-protein kinase WNK3 (Homo sapiens) (UniProt Q9BYP7); assay: Activity of human WNK3 kinase at 1 uM; summary of the method: as §1
[33] = target: Misshapen-like kinase 1 (Homo sapiens) (UniProt Q8N4C8); assay: Activity of human MINK kinase at 1 uM
[34] = Inhibition of CAMK2 by radioactive flashplate assay
[35] = target: Serine/threonine-protein kinase MRCK alpha (Homo sapiens) (UniProt Q5VT25); assay: Activity of human MRCKalpha kinase at 1 uM
[36] = target: Serine/threonine-protein kinase MARK1 (Homo sapiens) (UniProt Q9P0L2); assay: Activity of human MARK1 kinase at 1 uM; summary of the method: as §2
[37] = target: Proto-oncogene tyrosine-protein kinase receptor Ret (Homo sapiens) (UniProt P07949); assay: Activity of human Ret kinase at 1 uM
Summary of the method: (§3)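 Single-concentration screen across a 226-kinase panel run by an outside provider; test compound at 1 μM with 10 μM ATP in every assay. Other conditions not detailed.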

[38] = target: SRSF protein kinase 1 (Homo sapiens) (UniProt Q96SB4); assay: Activity of human SRPK1 kinase at 1 uM; summary of the method: as §3
[39] = target: Focal adhesion kinase 1 (Homo sapiens) (UniProt Q05397); assay: Activity of human FAK kinase at 1 uM
[40] = target: Mitogen-activated protein kinase kinase kinase 5 (Homo sapiens) (UniProt Q99683); assay: Activity of human ASK1 kinase at 1 uM
[41] = system: PC-3; assay: Induction of apoptosis in human PC3 cells assessed as PARP cleavage at 4 uM after 48 hrs by Western blot method; type: functional, cell-based
[42] = target: Cyclin-dependent kinase 2/cyclin E1 (Homo sapiens) (UniProt P24864+P24941); assay: Activity of human CDK2/cyclin E kinase at 1 uM; type: protein-complex assay

Chain of Serine/threonine-protein kinase WNK3 (Homo sapiens) (Q9BYP7 whole entry): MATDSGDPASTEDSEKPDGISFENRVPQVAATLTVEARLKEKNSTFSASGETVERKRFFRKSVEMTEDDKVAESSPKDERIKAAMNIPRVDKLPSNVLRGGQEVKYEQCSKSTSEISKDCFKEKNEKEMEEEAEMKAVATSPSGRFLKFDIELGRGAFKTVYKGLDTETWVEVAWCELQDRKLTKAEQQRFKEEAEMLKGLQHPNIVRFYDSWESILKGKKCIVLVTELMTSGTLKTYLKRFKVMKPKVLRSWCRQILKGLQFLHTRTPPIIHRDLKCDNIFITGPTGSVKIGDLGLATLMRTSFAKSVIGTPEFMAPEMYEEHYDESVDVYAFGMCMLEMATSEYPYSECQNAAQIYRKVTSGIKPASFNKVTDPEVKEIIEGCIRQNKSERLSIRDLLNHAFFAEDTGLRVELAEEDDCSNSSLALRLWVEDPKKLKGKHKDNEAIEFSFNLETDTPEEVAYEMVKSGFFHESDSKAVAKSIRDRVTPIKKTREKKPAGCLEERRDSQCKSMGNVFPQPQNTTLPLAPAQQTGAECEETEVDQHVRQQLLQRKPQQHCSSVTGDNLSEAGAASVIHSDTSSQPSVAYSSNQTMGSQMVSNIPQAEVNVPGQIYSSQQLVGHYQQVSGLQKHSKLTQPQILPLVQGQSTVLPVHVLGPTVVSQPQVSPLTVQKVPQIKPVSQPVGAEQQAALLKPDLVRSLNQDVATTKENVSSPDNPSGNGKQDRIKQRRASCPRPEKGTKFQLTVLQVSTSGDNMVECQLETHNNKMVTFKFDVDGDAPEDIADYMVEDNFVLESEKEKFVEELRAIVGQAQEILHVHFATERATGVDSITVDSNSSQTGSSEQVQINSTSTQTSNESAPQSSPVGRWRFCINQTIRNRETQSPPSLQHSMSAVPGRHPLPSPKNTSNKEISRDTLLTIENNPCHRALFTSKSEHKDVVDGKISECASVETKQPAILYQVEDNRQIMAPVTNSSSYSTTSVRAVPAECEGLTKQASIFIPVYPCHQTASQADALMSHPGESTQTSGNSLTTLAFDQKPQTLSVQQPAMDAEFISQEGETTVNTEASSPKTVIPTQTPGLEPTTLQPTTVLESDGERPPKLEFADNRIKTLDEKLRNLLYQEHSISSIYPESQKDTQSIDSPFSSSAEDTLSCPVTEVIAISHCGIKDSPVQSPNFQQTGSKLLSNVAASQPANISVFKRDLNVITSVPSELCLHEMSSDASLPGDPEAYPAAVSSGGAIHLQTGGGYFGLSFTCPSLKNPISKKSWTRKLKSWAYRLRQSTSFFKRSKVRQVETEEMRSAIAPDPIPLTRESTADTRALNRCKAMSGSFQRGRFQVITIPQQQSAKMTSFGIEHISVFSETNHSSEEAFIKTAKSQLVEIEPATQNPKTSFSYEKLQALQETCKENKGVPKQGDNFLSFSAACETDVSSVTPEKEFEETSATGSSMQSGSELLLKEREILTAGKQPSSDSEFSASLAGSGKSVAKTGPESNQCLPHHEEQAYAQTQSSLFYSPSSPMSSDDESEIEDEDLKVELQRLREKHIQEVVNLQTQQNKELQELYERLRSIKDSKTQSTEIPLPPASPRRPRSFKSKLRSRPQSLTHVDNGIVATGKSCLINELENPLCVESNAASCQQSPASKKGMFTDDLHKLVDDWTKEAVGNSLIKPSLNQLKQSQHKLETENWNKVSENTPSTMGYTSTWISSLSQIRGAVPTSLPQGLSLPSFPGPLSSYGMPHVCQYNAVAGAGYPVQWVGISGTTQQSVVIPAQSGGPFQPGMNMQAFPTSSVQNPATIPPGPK
Chain of Testis-specific serine/threonine-protein kinase 2 (Homo sapiens) (Q96PF2 whole entry): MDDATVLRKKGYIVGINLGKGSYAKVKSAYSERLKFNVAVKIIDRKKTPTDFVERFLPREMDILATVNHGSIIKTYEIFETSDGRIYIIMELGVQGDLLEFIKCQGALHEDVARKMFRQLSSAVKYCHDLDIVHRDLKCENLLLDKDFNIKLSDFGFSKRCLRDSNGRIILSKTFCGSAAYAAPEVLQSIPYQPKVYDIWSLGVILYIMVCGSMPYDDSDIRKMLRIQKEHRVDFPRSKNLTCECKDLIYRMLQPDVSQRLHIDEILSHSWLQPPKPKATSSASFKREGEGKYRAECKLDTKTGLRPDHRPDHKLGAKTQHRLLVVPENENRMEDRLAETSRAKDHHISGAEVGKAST
Chain of PAS domain-containing serine/threonine-protein kinase (Homo sapiens) (Q96RG2 whole entry, the tested form may be a part): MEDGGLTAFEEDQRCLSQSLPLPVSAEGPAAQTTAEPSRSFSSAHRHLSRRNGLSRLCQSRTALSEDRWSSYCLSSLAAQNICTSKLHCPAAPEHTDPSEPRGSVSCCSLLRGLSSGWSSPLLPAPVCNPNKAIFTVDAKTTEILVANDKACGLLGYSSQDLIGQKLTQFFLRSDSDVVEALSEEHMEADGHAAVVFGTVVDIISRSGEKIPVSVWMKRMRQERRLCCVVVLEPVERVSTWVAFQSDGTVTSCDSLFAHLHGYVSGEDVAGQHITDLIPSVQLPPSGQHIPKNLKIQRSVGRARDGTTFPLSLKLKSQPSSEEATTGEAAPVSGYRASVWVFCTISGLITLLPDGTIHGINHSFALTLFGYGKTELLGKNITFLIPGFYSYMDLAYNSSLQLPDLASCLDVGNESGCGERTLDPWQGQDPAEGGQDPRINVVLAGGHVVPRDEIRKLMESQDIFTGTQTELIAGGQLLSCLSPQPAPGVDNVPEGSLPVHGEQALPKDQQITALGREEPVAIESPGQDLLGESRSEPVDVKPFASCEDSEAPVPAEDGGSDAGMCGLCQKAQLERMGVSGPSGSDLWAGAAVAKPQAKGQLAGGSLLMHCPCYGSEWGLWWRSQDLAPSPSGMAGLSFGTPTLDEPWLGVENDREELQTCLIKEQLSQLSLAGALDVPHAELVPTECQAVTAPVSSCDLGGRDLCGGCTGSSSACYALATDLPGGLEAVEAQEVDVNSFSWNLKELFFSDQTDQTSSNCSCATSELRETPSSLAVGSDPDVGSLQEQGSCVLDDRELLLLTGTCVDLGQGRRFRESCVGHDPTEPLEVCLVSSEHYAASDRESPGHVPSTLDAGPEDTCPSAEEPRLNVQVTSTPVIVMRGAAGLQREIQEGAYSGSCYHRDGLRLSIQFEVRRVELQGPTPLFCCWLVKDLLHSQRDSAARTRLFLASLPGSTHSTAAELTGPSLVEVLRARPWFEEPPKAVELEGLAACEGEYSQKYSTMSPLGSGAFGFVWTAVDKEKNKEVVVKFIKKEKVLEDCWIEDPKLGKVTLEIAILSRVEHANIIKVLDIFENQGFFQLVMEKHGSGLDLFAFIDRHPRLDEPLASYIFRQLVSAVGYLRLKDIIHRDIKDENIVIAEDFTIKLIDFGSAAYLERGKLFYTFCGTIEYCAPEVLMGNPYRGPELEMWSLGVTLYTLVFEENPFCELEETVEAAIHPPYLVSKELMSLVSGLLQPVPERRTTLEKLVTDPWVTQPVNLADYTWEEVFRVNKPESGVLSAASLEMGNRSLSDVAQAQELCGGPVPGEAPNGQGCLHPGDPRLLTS
Chain of Serine/threonine-protein kinase MARK1 (Homo sapiens) (Q9P0L2 whole entry, looked up): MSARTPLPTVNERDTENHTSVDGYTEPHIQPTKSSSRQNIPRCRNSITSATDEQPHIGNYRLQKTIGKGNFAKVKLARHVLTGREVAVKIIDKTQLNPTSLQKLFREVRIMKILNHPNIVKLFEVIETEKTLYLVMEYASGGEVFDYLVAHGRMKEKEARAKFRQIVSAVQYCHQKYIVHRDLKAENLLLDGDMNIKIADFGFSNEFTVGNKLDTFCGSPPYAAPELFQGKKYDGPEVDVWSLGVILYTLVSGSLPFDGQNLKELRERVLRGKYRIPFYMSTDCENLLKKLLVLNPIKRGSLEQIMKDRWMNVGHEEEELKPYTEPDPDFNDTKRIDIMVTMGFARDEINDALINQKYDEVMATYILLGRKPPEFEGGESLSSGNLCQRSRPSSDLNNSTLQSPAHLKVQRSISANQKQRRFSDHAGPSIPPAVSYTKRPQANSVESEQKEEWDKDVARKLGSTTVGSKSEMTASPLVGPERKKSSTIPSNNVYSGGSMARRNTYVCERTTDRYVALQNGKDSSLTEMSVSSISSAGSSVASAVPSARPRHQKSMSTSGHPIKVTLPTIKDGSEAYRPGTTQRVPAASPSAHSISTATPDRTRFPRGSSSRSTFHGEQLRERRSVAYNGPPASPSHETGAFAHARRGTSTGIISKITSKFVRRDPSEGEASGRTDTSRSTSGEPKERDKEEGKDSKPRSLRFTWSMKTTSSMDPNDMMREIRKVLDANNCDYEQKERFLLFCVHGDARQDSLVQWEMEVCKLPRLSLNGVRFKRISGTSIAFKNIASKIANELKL
Chain of Dual specificity protein kinase CLK3 (Homo sapiens) (P49761 whole entry, looked up): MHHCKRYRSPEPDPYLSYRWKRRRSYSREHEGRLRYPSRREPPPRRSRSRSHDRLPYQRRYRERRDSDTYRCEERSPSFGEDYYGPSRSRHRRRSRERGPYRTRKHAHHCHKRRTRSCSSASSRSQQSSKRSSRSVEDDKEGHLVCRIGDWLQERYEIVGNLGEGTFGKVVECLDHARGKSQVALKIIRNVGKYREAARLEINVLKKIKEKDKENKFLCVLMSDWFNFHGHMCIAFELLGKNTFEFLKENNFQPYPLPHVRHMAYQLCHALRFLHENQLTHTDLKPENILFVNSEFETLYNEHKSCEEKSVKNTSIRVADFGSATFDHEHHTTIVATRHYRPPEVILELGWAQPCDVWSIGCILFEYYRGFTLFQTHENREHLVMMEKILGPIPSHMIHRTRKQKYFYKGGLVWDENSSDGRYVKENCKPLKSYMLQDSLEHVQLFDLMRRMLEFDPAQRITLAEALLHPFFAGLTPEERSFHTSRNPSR

Activity [1]: 81%
Activity [2]: 120%
Activity [3]: 101%
Activity [4]: 92%
inhibition [5]: 71%
Activity [7]: 51%
Activity [8]: 94%
Activity [9]: 97%
Activity [10]: 95%
Activity [11]: 108%
Activity [13]: 95%
Activity [14]: 115%
Activity [15]: 65%
Activity [16]: 76%
Activity [17]: 105%
Activity [18]: 57%
Activity [19]: 41%
Activity [20]: 108%
Activity [21]: 112%
Activity [22]: 106%
Activity [23]: 95%
Activity [24]: 92%
concentration at 8 h [25]: 7.4 µM
Activity [26]: 99%
Activity [28]: 90%
Activity [30]: 114%
Activity [31]: 90%
Activity [32]: 88%
Activity [33]: 104%
pIC50 [34]: < 4.00
Activity [35]: 101%
Activity [36]: 106%
Activity [37]: 80%
Activity [38]: 105%
Activity [39]: 110%
Activity [40]: 120%
Activity [42]: 97%
Structure (SMILES): O=C(O)c1ccc(Nc2ncc3c(n2)-c2ccc(Cl)cc2C(c2c(F)cccc2F)=NC3)cc1 [MLN-8054]
Activity [6]: Active
Activity [12]: 12%
Activity [27]: Active
Activity [29]: 13.2%
Activity [41]: Active

From ChEMBL document CHEMBL1147076, “Antitumor activity of MLN8054, an orally active small-molecule inhibitor of Aurora A kinase” (Proc Natl Acad Sci U S A, 2007)
